Experimental data: PMC4576835 (Clinical and experimental pharmacology & physiology, 2009)
One block for each molecule: values may come before it.

How the values were obtained:
[1] = target: T1, glypican-1 binding to Slit protein (Homo sapiens, UniProt O94813, DEL1116-1124); assay: ELISA of glypican-1–Fc binding to immobilised human full-length Slit-2
T1 sequence (O94813 with tags, fused parts or gaps DEL1116-1124): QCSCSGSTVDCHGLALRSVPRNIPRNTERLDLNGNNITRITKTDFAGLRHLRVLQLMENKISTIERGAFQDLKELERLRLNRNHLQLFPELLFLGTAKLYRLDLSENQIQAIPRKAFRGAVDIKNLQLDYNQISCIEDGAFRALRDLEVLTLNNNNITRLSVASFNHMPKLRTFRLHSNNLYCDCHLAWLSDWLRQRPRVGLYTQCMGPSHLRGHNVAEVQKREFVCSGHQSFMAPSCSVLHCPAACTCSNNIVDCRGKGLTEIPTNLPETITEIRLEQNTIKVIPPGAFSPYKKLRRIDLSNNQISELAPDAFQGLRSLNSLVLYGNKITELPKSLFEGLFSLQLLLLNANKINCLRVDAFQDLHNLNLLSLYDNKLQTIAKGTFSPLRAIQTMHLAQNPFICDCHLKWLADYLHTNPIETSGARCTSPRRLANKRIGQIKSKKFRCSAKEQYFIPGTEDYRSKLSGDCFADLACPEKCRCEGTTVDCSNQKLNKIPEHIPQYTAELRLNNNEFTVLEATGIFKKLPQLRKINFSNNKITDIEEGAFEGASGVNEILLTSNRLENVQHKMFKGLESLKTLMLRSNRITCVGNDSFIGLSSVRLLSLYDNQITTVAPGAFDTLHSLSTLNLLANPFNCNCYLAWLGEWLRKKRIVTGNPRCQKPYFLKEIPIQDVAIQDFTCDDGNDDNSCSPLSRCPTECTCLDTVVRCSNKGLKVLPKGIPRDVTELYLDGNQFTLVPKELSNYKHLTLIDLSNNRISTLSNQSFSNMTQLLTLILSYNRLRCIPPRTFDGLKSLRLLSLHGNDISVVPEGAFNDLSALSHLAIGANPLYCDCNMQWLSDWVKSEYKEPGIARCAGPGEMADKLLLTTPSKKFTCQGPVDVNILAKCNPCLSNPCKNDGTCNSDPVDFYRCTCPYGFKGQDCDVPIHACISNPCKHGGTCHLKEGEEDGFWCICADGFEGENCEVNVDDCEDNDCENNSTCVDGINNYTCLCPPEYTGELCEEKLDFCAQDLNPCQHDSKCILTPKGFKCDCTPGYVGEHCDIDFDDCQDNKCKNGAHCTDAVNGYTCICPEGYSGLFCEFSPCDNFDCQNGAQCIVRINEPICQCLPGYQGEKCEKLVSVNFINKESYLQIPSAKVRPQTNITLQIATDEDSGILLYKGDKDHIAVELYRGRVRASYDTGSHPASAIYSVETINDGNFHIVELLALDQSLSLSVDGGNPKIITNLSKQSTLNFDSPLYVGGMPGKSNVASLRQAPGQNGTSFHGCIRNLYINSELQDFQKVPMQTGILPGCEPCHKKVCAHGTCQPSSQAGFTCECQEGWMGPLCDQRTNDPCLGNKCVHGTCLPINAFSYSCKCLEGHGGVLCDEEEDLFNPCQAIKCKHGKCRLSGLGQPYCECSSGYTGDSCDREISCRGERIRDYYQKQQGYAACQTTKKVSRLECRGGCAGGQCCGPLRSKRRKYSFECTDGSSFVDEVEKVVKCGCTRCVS
How it was run: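 Wells coated overnight with His-tagged uncleavable full-length human Slit-2 (HEK293-expressed, Ni-agarose purified), 5 μg/well in PBS; blocked 2 h with 10% FBS/TBST. Glycanated glypican-1–Fc (HEK293, DEAE then protein A) added at 1 μg/mL in PBS, 18 h, room temperature. Detection: biotinylated anti-human Fc, HRP-streptavidin, o-phenylenediamine, 450 nm. Non-specific binding from BSA-coated wells; bound amount read from glypican-1–Fc standard curve; replicates.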

[2] = in whole blood; cited from earlier work

inhibition of glypican binding to Slit ([1]; at 5 μmol/L): 61%
inhibition of glypican binding to Slit ([1]; at 50 μmol/L): 67%
Structure (SMILES): O=S(=O)(O)c1cc2c(O)c(c1)Cc1cc(S(=O)(=O)O)cc(c1O)Cc1cc(S(=O)(=O)O)cc(c1O)Cc1cc(S(=O)(=O)O)cc(c1O)Cc1cc(S(=O)(=O)O)cc(c1O)Cc1cc(S(=O)(=O)O)cc(c1O)Cc1cc(S(=O)(=O)O)cc(c1O)Cc1cc(S(=O)(=O)O)cc(c1O)C2 [GL-522-Y-1, cyclic octaphenol-octasulphonic acid]
anticoagulant activity [2]: no significant anticoagulant activity

inhibition of glypican–Slit binding (in words) ([1]; at concentrations up to 50 μmol/L): completely inactive
Structure (SMILES): CO[C@H]1O[C@H](COS(=O)(=O)O)[C@@H](O[C@@H]2O[C@@H](C(=O)O)[C@@H](O[C@H]3O[C@H](COS(=O)(=O)O)[C@@H](O[C@@H]4O[C@H](C(=O)O)[C@@H](O[C@H]5O[C@H](COS(=O)(=O)O)[C@@H](O)[C@H](O)[C@H]5NS(=O)(=O)O)[C@H](O)[C@H]4O)[C@H](OS(=O)(=O)O)[C@H]3NS(=O)(=O)O)[C@H](O)[C@H]2OS(=O)(=O)O)[C@H](O)[C@H]1NS(=O)(=O)O [fondaparinux]

inhibition at 5 µM ([1]; read-out: inhibition of glypican binding to Slit): 53%
Structure (SMILES): Cc1ccc(C(=O)Nc2ccc(S(=O)(=O)O)c3cc(S(=O)(=O)O)cc(S(=O)(=O)O)c23)cc1NC(=O)c1cccc(NC(=O)Nc2cccc(C(=O)Nc3cc(C(=O)Nc4ccc(S(=O)(=O)O)c5cc(S(=O)(=O)O)cc(S(=O)(=O)O)c45)ccc3C)c2)c1 [suramin]
